A selection: hits, their analogues and other compounds. The true share with any hit is near 1.8%.
Platelet DG rel = modulates dense granule release in human platelets; human platelet-rich plasma, SFLLRN dense granule ATP release, luminescence; inhibition, %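 (compounds screened at 7.5 µM in platelet-rich plasma)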; hit rate 0.22% among 300,000; AID 1663;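 active = mean replicate score, as percent of positive control, at or above 50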
Thrombin inh = thrombin (human) inhibition; P00734; alpha-thrombin, Boc-VPR-AMC fluorogenic substrate cleavage; inhibition, % at 5 µM; hit rate 0.26% among 220,000;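 active = inhibition at or above 40%; inactive = inhibition below 40%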;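 also: 0% = enzyme with no compound and 100% = wells without enzyme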
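signal = AMC fluorescence, 355/460 nm | material = human alpha-thrombin enzyme | control set = enzyme without compound as high, wells lacking enzyme as low | times = reaction at room temperature | read-out basis = percent inhibition scaled between no-compound controls and no-enzyme blanks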
FXIa inh = blocks human coagulation factor XIa protease activity; P03951; hit rate 0.14% among 220,000; purified FXIa, Boc-Glu-Ala-Arg-AMC fluorogenic substrate; inhibition, % at 5 µM; AID 798;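 active = inhibition of at least 40%; inactive = inhibition below 40%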;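 also: fluorescence of freed AMC excited at 355 nm; 0% = enzyme without compound and 100% = no enzyme blank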
hK5 inh = kallikrein 5 (human) inhibition; Q9Y337; recombinant hK5, fluorogenic AMC substrate cleavage; inhibition, % at 5 µM; hit rate 0.59% among 210,000; AID 873;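 active = inhibition of 40% or more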;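 also: 0% = enzyme controls without compound and 100% = no-enzyme blanks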
FXIIa inh = blocks human coagulation factor XIIa protease activity; P00748; purified FXIIa, Boc-QGR-AMC fluorogenic substrate, 2 h; inhibition, % at 5 µM; hit rate 0.3% among 220,000; in the data active = inhibition above about 40%;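 also: 0% = enzyme with no compound and 100% = blank without enzyme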
Target sequence (P00748 20-372 limits assumed): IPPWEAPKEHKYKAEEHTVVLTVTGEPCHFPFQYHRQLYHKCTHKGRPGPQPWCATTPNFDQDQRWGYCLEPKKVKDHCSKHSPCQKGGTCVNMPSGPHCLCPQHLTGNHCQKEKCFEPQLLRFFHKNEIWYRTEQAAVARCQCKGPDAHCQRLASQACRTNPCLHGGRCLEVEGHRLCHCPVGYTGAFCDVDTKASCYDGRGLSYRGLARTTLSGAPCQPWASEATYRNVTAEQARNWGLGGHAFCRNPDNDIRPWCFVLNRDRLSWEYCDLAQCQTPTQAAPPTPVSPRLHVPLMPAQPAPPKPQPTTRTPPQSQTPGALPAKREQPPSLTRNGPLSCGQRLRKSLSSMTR
Target sequence (P00748 373-615 limits assumed): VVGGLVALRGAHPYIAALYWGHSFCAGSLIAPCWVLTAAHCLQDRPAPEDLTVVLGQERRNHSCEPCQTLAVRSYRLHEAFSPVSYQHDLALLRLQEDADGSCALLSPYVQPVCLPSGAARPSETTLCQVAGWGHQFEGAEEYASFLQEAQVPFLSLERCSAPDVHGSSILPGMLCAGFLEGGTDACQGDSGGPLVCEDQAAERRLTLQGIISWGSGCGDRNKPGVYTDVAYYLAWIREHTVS
Wee1 stabilizer = human Wee1 degradation inhibition, primary screen; P30291; HeLa Luc-Wee1K328M stability, luciferase luminescence; 100% = proteasome inhibitor MG132 effect; reporter increase, % at 5 µM; hit rate 1.2% among 220,000; AID 1321;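 active = activation above the mean of all tested compounds plus 3 SD, set per screening run, cut at about 8.8% in these data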;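 also: cells exposed to compound for 20 h before luminescence read; 0% = DMSO alone and 100% = MG132 at 30 µM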
Numbers without * were called inactive; ? = inconclusive; / = no result shown.

SMILES	Platelet DG rel	Thrombin inh	FXIa inh	hK5 inh	FXIIa inh	Wee1 stabilizer
CCn1c(SCC(=O)Nc2nccs2)nnc1-c1ccccc1	1	4	6	41*	6	2
CCCC(C)NC(=O)Cc1ccccc1 (stereo not drawn)	20	4	4	8	45*	3
Cc1cccc(Oc2nc3ccccn3c(=O)c2/C=C(\C#N)C(=O)NC2CCS(=O)(=O)C2)c1 (stereo not drawn)	1	-7	6	-11	9	10*
COCC(C)NS(=O)(=O)c1ccc(NC(=O)c2ccccn2)cc1 (stereo not drawn)	-7	7	-2	0	5	-1
COc1ncnc2sc(-c3ccccc3)cc12	61*	0	15	10	8	2
CN(C)S(=O)(=O)c1ccc(N2CCCC2)c(C(=O)NC2CCC(O)CC2)c1 (stereo not drawn)	-8	/	/	/	/	/
Cc1cccc(NC(=O)CSc2nc3nc(C)cc(C)n3n2)c1	14	/	/	/	/	/
COc1ccc(S(=O)(=O)CCc2nnc(NC(=O)c3cccs3)s2)cc1	-5	77*	0	1	22	0
CCOc1ccc(Br)cc1-c1noc(-c2cccs2)n1	-4	7	-5	48*	11	-1
COc1ccc(-n2c(C)c(C(C)=O)c(C(C)=O)c2C)cc1OC	53*	1	6	-20	8	0
CSCc1nc2scc(-c3ccccc3)c2c(=O)[nH]1	-11	41*	28	11	29	-1
O=C(Cn1ncc2c1-c1ccccc1OC2)Nc1ccc(Cl)cn1	0	-2	4	52*	27	-1
CC1CCC2C(=O)N(c3ccccc3OC(=O)c3ccccc3F)C(=O)C2C1 (stereo not drawn)	7	-3	-1	2	6	9.5*
Cc1ccc(O)c(CO)n1	1	-3	3	0	9	0
O=C(Cc1ccccc1[N+](=O)[O-])Nc1ccccc1C(=O)N1CCCC1	8	9	31	19	85*	-3
O=C(COc1ccc(Cl)cc1)Nc1nc(-c2cccs2)cs1	1	-4	4	-16	4	-1
CCCCc1c(O)cc(C)[nH]c1=O	-7	1	2	-2	7	-2
CC(C)S(=O)(=O)c1csc(C(=O)Nc2ccc(F)cc2)c1N	57*	2	4	4	7	0
CCOc1cc(/C=N/NC(N)=O)cc(Br)c1OCC(=O)Nc1ccccc1C	98*	3	3	-5	13	0
O=C(/C=C/Nc1ccc(F)c(F)c1)c1ccc(Br)cc1	-5	-7	-4	-13	2	-1
O=C(Oc1coc(CSc2nnc(NC(=O)C3CC3)s2)cc1=O)c1c(F)cccc1F	-2	-4	2	0	3	0
CCC(c1nnc(SCC(=O)Nc2ccc(C(=O)N(C)C)cc2)n1Cc1ccccc1)N(C)C (stereo not drawn)	30	/	/	/	/	/
Cn1c(N/N=C/c2cccs2)cc(=O)n(C)c1=O	33	65*	0	-10	-4	0
O=C(/C=C/c1ccccc1)N1CCN(CCN2C(=O)c3cccc4cccc(c34)C2=O)CC1	-7	3	9	-1	9	9.8*
CCCCOc1ccc(S(=O)(=O)N2CCN(c3ccc(N4CCN(CC)CC4)nn3)CC2)cc1	-22	/	/	/	/	/
SMILES	Platelet DG rel	Thrombin inh	FXIa inh	hK5 inh	FXIIa inh	Wee1 stabilizer
CSCCC(NC(=O)c1ccccc1)C(=O)N/N=C(\C)c1ccccc1 (stereo not drawn)	-2	-6	-8	1	4	3
CCOC(=O)N1CCC(NC(=O)C(NC(=O)C2CCC(C)CC2)C(C)CC)CC1 (stereo not drawn)	0	-8	2	-25	12	1
CCCCC(=O)Nc1cc(C(=O)NCCc2ccccc2)ccc1Cl	-7	18	3	63*	19	1
CC(C)(C)c1ccc(OCc2nc(-c3ccccn3)no2)c(Br)c1	8	19	15	44*	32	-1
CSCCC(NC(=O)c1ccccc1Br)C(=O)N1CCCCCCC1 (stereo not drawn)	-13	/	/	/	/	/
COC(=O)c1ccccc1NC(=O)c1cccnc1	-3	/	/	/	/	/
O=S(=O)(/C=C/c1ccccc1)Nc1ccc(N2CCOCC2)cc1	-2	2	7	7	11	10*
COC(=O)C1CN(C(=O)COc2ccc(C)cc2)c2ccccc2O1 (stereo not drawn)	3	/	/	/	/	/
CCOC(=O)c1cc(-c2ccccc2)sc1NC(=O)CN1C(=O)NC(CC)(c2ccc(F)cc2)C1=O (stereo not drawn)	0	-2	-3	-2	12	-3
O=C(COC(=O)c1n[nH]c2ccccc12)Nc1cccc(S(=O)(=O)N2CCOCC2)c1	?	65*	11	-20	0	3
O=C(c1ccc([N+](=O)[O-])cc1)n1nc(-c2ccccc2)nc1NCc1ccccc1	-1	87*	3	13	11	3
CCOC(=O)c1sc(NC(=O)CSc2nnc(Cc3ccccc3)o2)c(C(=O)OCC)c1C	-9	12	9	74*	22	0
CCc1cc2ccc(C)cc2nc1SCC(=O)NC1CCCC1	2	/	/	/	/	/
COc1ccc2nc(-c3ccc(F)cc3)sc2c1	25	/	/	/	/	/
CSc1ccc(CN2CCN(CCC(C)C)C(CCO)C2)cc1 (stereo not drawn)	32	3	2	/	16	10*
NS(=O)(=O)c1ccc(CNC(=O)Cc2ccccc2[N+](=O)[O-])cc1	2	/	/	/	/	/
CCn1c(=O)c2c3c(sc2n2c(=S)[nH]nc12)CCC3	-10	-1	1	-9	11	0
CCn1c(SCC(=O)c2ccccc2)nnc1-c1cnccn1	7	16	18	43*	5	2
Cc1noc(C)c1C(=O)Nc1sc(C)c(-c2ccccc2)c1C#N	1	2	-10	-15	-5	-1
CC(C)N(C)CCOC(=O)/C=C/c1ccccc1	2	6	-4	41*	15	-1
CCOC(=O)CSc1ccc(C(=O)Nc2ccc(OC)cc2)cn1	2	13	6	24	10	9.4*
CCOc1ccc(/C=N/NC(=O)c2cc(-c3cccn3C)n[nH]2)cc1	6	-3	3	15	11	-4
CCn1ncc(C2=NOC(C(=O)NCc3ccccc3)C2)c1C (stereo not drawn)	3	18	2	45*	16	2
Clc1cc2c(nn1)Nc1ccccc1S2	-9	4	2	-1	9	-1
Cc1ccc(C(=O)NC(C)CCc2ccccc2)cc1[N+](=O)[O-] (stereo not drawn)	0	-2	5	1	14	11*
Cc1c(O)c2c(=O)n(-c3ccccc3)c(-c3ccccc3)cc2oc1=O	12	-3	2	-4	4	4
C/C(=N\NC(=O)c1ccccc1NC(=O)c1ccc(Cl)cc1)c1ccncc1	96*	5	0	-5	8	-3
COc1ccc(N2CCN(C(c3ccccc3)c3nnnn3Cc3ccc(F)cc3)CC2)cc1 (stereo not drawn)	-8	1	1	-4	3	0
Cc1nc(NC(=O)c2ccc([N+](=O)[O-])cc2Cl)sc1C(=O)N(C)C	-5	-6	5	-13	7	-3

Screening results: PubChem BioAssay, several laboratories
